Measurements: article PMC9073569 (JAMA Network Open, 2022)
Where two headings read alike, the source gives them in different places.

Tests used:
[1] = tested on: moderate to severe pruritus in patients receiving hemodialysis; experiment: 24-hour Worst Itching Intensity Numerical Rating Scale; type: in vivo, Japanese patients; conditions: week 8; for proportion of 4-point improvement in the NRS score: placebo 36%; for proportion of 3-point improvement in the NRS score: placebo 50%
In short: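 Adults aged 20 or older with ESKD on hemodialysis 3 times weekly for at least 12 weeks, with weekly mean NRS above 4, were randomized double-blind. Test compound or placebo was given IV after each dialysis session for 8 weeks. Worst itch over the prior 24 h (0–10) was logged daily in an e-diary and averaged weekly. Proportions improving ≥3 or ≥4 points at week 8 were compared with placebo by Fisher exact test.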

[2] = Plasma concentrations of difelikefalin; type: in vivo, Japanese patients; conditions: weeks 1, 4, and 7; LC-MS/MS
In short: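 Test compound was given IV at 0.25, 0.5 or 1.0 μg/kg after each hemodialysis session, 3 times weekly, with volume set by dry weight. Plasma was sampled before the first dialysis (weeks 1, 2, 4, 7, 8), 5 min post-dose (weeks 1, 4, 7), before the second dialysis (weeks 1, 4, 7) and 1 h post-dose (week 7). Assay was LC-MS/MS; summaries included geometric means and geometric CV.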

[3] = tested on: pruritus in patients receiving hemodialysis; conditions: 0.5, 1.0, and 1.5 μg/kg; previous phase 2 trial in the US; cited from earlier work
[4] = tested on: patients with pruritus receiving hemodialysis; type: in vivo, Japanese patients; conditions: for Constipation / Death / Malaise / Other serious adverse drug reactions / Pyrexia: placebo 0; for Adverse events leading to Discontinuation / Nausea: placebo 1 (2); for Adverse events leading to Interruption / Arthralgia / Blood pressure decreased / Other serious adverse events: placebo 2 (3); for Dizziness / Procedural hypotension / Somnolence / Vomiting: placebo 3 (5); for Adverse drug reactions / Nasopharyngitis: placebo 7 (11); for Adverse events: placebo 42 (67); for drug-related serious AEs (kind of event): patients recovered after discontinuing or suspending use of the study drug
[5] = cited from earlier work
[6] = 0.25 μg/kg iv 3 times a week, 8 weeks, n = 61
[7] = 0.5 μg/kg iv 3 times a week, 8 weeks, n = 61
[8] = 1.0 μg/kg iv 3 times a week, 8 weeks, n = 62

With difelikefalin the “proportion of 4-point improvement in the NRS score” value (shortened to “proportion of 4-point improvement”) ([1]; 0.25 μg/kg iv 3 times a week, n = 20 of 59) was 34%, the “proportion of 3-point improvement in the NRS score” value (“proportion of 3-point improvement” for short) ([1]; 0.25 μg/kg iv 3 times a week, n = 31 of 59) was 53% and the “proportion of 4-point improvement” value ([1]; 0.5 μg/kg iv 3 times a week, n = 27 of 53) was 51%. The “proportion of 3-point improvement” value ([1]; 0.5 μg/kg iv 3 times a week, n = 32 of 53) was 60%, the “proportion of 4-point improvement” value ([1]; 1.0 μg/kg iv 3 times a week, n = 23 of 53) was 43% and the “proportion of 3-point improvement” value ([1]; 1.0 μg/kg iv 3 times a week, n = 30 of 53) was 57%. For the same substance, the “plasma difelikefalin concentrations in relation to body weight classification” value [2] was “No significant differences”, the “dose response in relation to efficacy” value [3] was “no clear dose response” and the Constipation [4, 6] was 5 (8) No. (%). For the same substance, the Death [4, 6] was 0 No. (%), the Malaise [4, 6] was 2 (3) No. (%) and the “Other serious adverse drug reactions” value [4, 6] was 0 No. (%). For the same substance, the Pyrexia [4, 6] was 2 (3) No. (%), the “Adverse events leading to Discontinuation” value [4, 6] was 0 No. (%) and the Nausea [4, 6] was 0 No. (%). For the same substance, the “Adverse events leading to Interruption” value [4, 6] was 0 No. (%), the Arthralgia [4, 6] was 3 (5) No. (%) and the Blood pressure decreased [4, 6] was 0 No. (%). The “Other serious adverse events” value [4, 6] was 3 (5) No. (%), the Dizziness [4, 6] was 3 (5) No. (%) and the Procedural hypotension [4, 6] was 4 (7) No. (%). The Somnolence [4, 6] was 2 (3) No. (%), the Vomiting [4, 6] was 1 (2) No. (%) and the Adverse drug reactions [4, 6] was 9 (15) No. (%). The Nasopharyngitis [4, 6] was 8 (13) No. (%), the Adverse events [4, 6] was 44 (72) No. (%) and the “drug-related serious AEs (kind of event)” value ([4]; 0.5 μg/kg group) was “Altered state of consciousness”. For the same substance, the Constipation [4, 7] was 3 (5) No. (%), the Death [4, 7] was 0 No. (%) and the Malaise [4, 7] was 2 (3) No. (%). The “Other serious adverse drug reactions” value [4, 7] was 1 (2) No. (%), the Pyrexia [4, 7] was 4 (7) No. (%) and the “Adverse events leading to Discontinuation” value [4, 7] was 4 (7) No. (%). The Nausea [4, 7] was 1 (2) No. (%), the “Adverse events leading to Interruption” value [4, 7] was 5 (8) No. (%) and the Arthralgia [4, 7] was 5 (8) No. (%). The Blood pressure decreased [4, 7] was 4 (7) No. (%), the “Other serious adverse events” value [4, 7] was 8 (13) No. (%) and the Dizziness [4, 7] was 3 (5) No. (%). The Procedural hypotension [4, 7] was 3 (5) No. (%), the Somnolence [4, 7] was 3 (5) No. (%) and the Vomiting [4, 7] was 1 (2) No. (%). The Adverse drug reactions [4, 7] was 9 (15) No. (%), the Nasopharyngitis [4, 7] was 6 (10) No. (%) and the Adverse events [4, 7] was 47 (77) No. (%). For the same substance, the “drug-related serious AEs (kind of event)” value ([4]; 1.0 μg/kg group) was “obstruction in the small intestine”, the Constipation [4, 8] was 7 (11) No. (%) and the Death [4, 8] was 0 No. (%). The Malaise [4, 8] was 4 (6) No. (%), the “Other serious adverse drug reactions” value [4, 8] was 1 (2) No. (%) and the Pyrexia [4, 8] was 0 No. (%). For the same substance, the “Adverse events leading to Discontinuation” value [4, 8] was 5 (8) No. (%), the Nausea [4, 8] was 4 (6) No. (%) and the “Adverse events leading to Interruption” value [4, 8] was 5 (8) No. (%). For the same substance, the Arthralgia [4, 8] was 2 (3) No. (%), the Blood pressure decreased [4, 8] was 3 (5) No. (%) and the “Other serious adverse events” value [4, 8] was 5 (8) No. (%). The Dizziness [4, 8] was 5 (8) No. (%), the Procedural hypotension [4, 8] was 2 (3) No. (%) and the Somnolence [4, 8] was 6 (10) No. (%). The Vomiting [4, 8] was 4 (6) No. (%), the Adverse drug reactions [4, 8] was 17 (27) No. (%) and the Nasopharyngitis [4, 8] was 3 (5) No. (%). The Adverse events ([4]; 1.0 μg/kg iv 3 times a week, 8 weeks, n = 62, P = .02) was 53 (85) No. (%), the “changes in clinical laboratory tests, vital signs, and 12-lead electrocardiogram” value ([4]; 0.25, 0.5 and 1.0 μg/kg iv 3 times a week, 8 weeks) was “No notable changes” and the “transfer to the CNS” value [5] was “limited”.
